Two compounds from ChEMBL document CHEMBL4411314, “Evaluation of Amides, Carbamates, Sulfonamides, and Ureas of 4-Prop-2-ynylidenecycloalkylamine as Potent, Selective, and Bioavailable Negative Allosteric Modulators of Metabotropic Glutamate Receptor 5” (J Med Chem, 2019) can be followed below.

In data set [1] the target is T1, Metabotropic glutamate receptor 5 (Homo sapiens, UniProt P41594). The data set can be described thus: Negative allosteric modulation of human mGlu5 receptor expressed in CHO-TREx cell membranes assessed as reduction in quisqualate-induced Ca2+ mobilization incubated for 18 hrs and measured every 1.5 secs intervals for 60 secs by Fluo-4/AM dye-based fluorescence analysis. The class given is functional. The essentials: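 Functional Ca2+ mobilization in CHO T-REx cells carrying cloned human mGlu5 receptor; inhibition of the quisqualate-induced intracellular [Ca2+]i response measured to give IC50.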

Data set [2] in a line: Drug metabolism in rat liver microsomes assessed as hydroxylation by HPLC-MS/MS analysis. The format is ADME, Microsome. For orientation: Liver microsomes are a subcellular fraction often used to study metabolism.
Data set [3] concerns the target T1, Metabotropic glutamate receptor 5. The data set can be described thus: Displacement of [3H]MPEP from human mGlu5 receptor expressed in CHO-TREx cell membranes after 60 mins by liquid scintillation spectrometric analysis. A general note: In a radioligand displacement assay an active substance lowers the binding of a labelled ligand.
A short description of data set [4]: Metabolic stability in rat liver microsomes assessed as parent compound remaining at 0.2 mM after 30 mins in presence of NADPH by HPLC-MS/MS analysis. The note with it: read-out: Stability. The format is ADME, Microsome.
For data set [5], the target named is Cytochrome P450 2D6 (Homo sapiens, UniProt P10635). The data set can be described thus: Inhibition of recombinant human CYP2D6 using 3-[2-(N,N-diethylamino)ethyl]-7-methoxy-4-methylcoumarin as substrate preincubated for 10 mins followed by substrate addition and measured after 30 mins. The format is ADME.
In data set [6] the target is Metabotropic glutamate receptor 1 (Rattus norvegicus, UniProt P23385). The data set can be described thus: Displacement of [3H]R214127 from rat mGlu1 receptor expressed in CHO-TREx cell membranes after 30 mins by liquid scintillation spectrometric analysis.
Data set [7] has as its target CYP3A4 (Homo sapiens, UniProt P08684). The data set can be described thus: Metabolic stability assessed as human CYP3A4-mediated drug metabolism by measuring parent compound remaining at 0.2 mM after 30 mins in presence of NADPH by HPLC-MS/MS analysis. The note with it: read-out: Stability. The class given is ADME.
Data set [8] is described as follows: Drug metabolism in rat liver microsomes assessed as oxidation followed by urea deethylation by HPLC-MS/MS analysis. The class given is ADME, Microsome.
The target of data set [9] is Cytochrome P450 3A4 (Homo sapiens, UniProt P08684). Put plainly: Inhibition of recombinant human CYP3A4 using 7-benzyloxy-trifluoromethylcoumarin as substrate preincubated for 10 mins followed by substrate addition and measured after 30 mins. The class given is ADME.
Data set [10] has as its target T2, Cytochrome P450 1A2 (Homo sapiens, UniProt P05177).
T2 sequence (P05177 whole entry): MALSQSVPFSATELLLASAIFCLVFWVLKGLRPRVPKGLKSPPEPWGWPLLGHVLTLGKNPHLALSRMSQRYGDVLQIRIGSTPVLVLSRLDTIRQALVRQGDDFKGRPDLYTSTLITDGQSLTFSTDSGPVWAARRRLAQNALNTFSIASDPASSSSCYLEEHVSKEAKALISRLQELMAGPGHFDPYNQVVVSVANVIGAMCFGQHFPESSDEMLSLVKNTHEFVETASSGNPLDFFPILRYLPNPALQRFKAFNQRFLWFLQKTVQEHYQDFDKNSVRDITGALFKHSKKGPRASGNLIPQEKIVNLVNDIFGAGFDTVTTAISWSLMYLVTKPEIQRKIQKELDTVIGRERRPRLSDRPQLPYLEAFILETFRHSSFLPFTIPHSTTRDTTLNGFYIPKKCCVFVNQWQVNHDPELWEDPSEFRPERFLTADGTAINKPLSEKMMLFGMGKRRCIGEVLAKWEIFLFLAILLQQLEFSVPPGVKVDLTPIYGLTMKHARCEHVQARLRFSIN
Put plainly: Inhibition of recombinant human CYP1A2 using 3-cyano-7-ethoxycoumarin as substrate preincubated for 10 mins followed by substrate addition and measured after 15 mins. The format is ADME.

Data set [11] in a line: Metabolic stability in human liver microsomes assessed as parent compound remaining at 0.2 mM after 30 mins in presence of NADPH by HPLC-MS/MS analysis. The class given is ADME, Microsome. To be noted: read-out: Stability.
Data set [12] is filed under the species Rattus norvegicus. The data set can be described thus: Increase in threshold of bladder-filling volume in rat. The note with it: read-out: MED. The class given is functional.

T1 sequence (P41594 whole entry): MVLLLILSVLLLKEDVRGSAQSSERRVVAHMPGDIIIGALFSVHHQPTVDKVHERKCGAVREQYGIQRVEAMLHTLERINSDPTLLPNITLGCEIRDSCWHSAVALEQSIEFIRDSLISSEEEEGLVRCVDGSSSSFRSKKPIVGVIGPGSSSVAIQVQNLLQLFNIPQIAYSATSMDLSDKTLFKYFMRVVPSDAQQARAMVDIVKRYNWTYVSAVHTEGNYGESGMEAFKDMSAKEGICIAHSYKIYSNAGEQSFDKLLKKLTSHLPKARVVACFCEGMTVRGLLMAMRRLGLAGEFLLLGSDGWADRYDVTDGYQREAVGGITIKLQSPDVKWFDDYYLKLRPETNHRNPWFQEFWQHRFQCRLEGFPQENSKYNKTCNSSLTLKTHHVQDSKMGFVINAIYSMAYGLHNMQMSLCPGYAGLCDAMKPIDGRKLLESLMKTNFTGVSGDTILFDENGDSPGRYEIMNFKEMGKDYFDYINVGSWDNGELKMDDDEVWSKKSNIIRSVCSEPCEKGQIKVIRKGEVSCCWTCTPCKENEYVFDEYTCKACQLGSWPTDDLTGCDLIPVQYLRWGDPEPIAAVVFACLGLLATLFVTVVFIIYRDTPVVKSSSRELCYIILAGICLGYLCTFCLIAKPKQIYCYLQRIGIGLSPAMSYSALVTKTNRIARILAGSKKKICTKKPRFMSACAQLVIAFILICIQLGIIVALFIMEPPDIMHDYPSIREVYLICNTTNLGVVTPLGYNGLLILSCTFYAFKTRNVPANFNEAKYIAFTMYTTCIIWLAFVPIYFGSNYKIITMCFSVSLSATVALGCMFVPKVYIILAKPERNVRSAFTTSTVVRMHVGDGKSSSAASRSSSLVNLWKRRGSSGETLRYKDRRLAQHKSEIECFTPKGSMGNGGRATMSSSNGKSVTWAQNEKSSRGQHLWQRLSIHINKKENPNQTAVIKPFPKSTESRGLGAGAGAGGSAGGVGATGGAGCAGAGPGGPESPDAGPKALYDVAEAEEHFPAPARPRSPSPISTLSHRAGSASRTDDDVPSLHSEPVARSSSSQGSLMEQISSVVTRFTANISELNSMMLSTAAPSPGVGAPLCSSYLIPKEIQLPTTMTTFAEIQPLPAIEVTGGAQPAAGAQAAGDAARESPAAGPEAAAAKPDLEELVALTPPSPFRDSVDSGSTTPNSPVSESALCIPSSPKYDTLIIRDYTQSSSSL
Chain of Metabotropic glutamate receptor 1 (P23385 whole entry): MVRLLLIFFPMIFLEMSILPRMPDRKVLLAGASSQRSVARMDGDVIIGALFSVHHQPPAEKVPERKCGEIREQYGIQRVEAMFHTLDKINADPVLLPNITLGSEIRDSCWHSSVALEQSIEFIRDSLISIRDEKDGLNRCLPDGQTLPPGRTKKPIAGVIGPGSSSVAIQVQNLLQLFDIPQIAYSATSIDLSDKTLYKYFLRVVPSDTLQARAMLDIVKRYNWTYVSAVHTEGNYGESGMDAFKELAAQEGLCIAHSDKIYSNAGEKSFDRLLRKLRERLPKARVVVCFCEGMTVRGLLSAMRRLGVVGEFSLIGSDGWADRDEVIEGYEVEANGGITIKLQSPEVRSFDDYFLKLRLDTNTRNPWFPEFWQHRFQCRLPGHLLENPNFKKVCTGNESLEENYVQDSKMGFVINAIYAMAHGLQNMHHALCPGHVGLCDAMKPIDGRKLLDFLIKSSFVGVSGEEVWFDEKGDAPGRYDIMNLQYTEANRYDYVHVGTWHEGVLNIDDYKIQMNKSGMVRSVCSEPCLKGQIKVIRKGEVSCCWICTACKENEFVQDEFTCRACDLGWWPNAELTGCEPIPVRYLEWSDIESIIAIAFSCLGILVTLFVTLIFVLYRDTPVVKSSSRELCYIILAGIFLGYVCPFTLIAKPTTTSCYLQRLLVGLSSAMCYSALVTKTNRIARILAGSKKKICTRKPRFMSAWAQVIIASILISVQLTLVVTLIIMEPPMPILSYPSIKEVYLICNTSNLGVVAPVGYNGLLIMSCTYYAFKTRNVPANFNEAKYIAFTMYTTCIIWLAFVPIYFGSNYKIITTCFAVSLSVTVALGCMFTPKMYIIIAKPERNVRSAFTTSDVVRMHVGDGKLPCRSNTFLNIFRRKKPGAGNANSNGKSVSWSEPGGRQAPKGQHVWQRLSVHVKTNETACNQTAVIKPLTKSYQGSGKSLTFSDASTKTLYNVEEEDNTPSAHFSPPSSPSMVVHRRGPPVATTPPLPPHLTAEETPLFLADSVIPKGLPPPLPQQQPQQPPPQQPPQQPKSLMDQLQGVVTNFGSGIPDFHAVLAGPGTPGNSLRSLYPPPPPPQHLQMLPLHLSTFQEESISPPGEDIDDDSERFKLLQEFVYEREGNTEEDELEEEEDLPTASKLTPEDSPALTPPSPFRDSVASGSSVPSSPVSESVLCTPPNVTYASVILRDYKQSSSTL
Chain of Cytochrome P450 2D6 (P10635 whole entry): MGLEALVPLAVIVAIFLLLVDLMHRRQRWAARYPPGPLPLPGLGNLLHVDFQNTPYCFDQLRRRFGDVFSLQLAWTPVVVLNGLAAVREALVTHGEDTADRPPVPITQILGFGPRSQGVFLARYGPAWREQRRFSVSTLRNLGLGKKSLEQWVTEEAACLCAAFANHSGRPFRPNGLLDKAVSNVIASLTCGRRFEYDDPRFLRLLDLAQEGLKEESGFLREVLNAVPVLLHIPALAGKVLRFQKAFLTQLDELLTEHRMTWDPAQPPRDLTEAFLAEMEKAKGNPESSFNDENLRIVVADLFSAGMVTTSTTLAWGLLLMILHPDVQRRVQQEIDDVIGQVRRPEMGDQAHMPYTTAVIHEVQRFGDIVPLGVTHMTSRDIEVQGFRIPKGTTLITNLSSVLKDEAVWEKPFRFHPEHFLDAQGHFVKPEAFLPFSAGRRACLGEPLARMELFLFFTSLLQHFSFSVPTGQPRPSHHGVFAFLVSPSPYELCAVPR
Chain of Cytochrome P450 3A4 (P08684 whole entry): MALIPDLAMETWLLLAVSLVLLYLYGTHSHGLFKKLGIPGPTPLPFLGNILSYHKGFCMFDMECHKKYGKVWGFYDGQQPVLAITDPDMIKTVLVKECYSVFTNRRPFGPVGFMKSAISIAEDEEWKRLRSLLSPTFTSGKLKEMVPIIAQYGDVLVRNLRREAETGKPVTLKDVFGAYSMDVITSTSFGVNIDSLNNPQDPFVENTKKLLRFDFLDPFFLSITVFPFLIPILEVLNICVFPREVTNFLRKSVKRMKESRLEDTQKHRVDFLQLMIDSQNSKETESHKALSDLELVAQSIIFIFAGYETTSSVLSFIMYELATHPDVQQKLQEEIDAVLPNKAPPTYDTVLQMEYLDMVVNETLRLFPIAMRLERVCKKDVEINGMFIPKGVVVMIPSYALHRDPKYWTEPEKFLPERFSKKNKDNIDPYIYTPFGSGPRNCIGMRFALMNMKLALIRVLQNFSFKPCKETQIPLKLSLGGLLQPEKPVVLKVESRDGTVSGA
Chain of CYP3A4 (P08684 whole entry): as above

By IC50 is commonly meant the concentration at which inhibition is half-maximal. A word on the Ki: it is a measure of affinity in units of concentration, obtained from inhibition or displacement. Higher therefore signals weaker binding. As to `CCN(C(=O)N1CCC(=CC#Cc2cccc(C)n2)CC1)C(C)C`, the IC50 is 0.133 µM in [1], > 20 µM in data set [5], 15.4 µM in data set [9] and 3.4 µM in [10]. Also, the Drug metabolism result in [2] and in data set [8] was “Metabolite_Detected” in each case. In addition, the Ki in [3] is 0.0029 µM; in [6], > 1 µM. In addition, the remaining at 0.5 h, 200 µM in [4] was < 1%; in [7], 1%; in [11], < 1%.

Consider `Cc1nc(C#Cc2ccnc(Cl)c2)c(C)n1-c1ccc(F)cc1` [BASIMGLURANT], for which the minimal effective dose in data set [12] turned out to be 0.03 mg/kg.
